Results on 1 compound are retold here after ChEMBL document CHEMBL1671809, “Discovery of phosphoric acid mono-{2-[(E/Z)-4-(3,3-dimethyl-butyrylamino)-3,5-difluoro-benzoylimino]-thiazol-3-ylmethyl} ester (Lu AA47070): a phosphonooxymethylene prodrug of a potent and selective hA(2A) receptor antagonist” (J Med Chem, 2011).

What is called IC50 is the concentration that gives 50% inhibition. The term Cmax denotes the peak of the concentration-time curve. Broadly, the Ki is the equilibrium dissociation constant of an inhibitor or competing ligand from its target. For orientation: ED50 means the dose that gives a 50% effect, or the effect in half of the subjects. By solubility is commonly meant the concentration that dissolves in the medium under given conditions. Broadly, the Tmax is the time at which the peak concentration occurs.

The target in series [1] is Cytochrome P450 2D6 (Homo sapiens, UniProt P10635). In words: Inhibition of recombinant CYP2D6 after 45 mins. The series is classed as ADME. The method, boiled down:
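Recombinant CYP supersomes incubated in phosphate buffer with eight compound concentrations (40-0.02 μM) and fluorogenic substrates. CYP1A2: 7-ethoxy-3-cyanocoumarin 10 μM, 28 min. CYP2C19: same substrate 50 μM, 45 min. CYP2D6: AMMC 3 μM, 45 min. CYP3A4: resorufin benzyl ether 100 μM, 30 min. Fluorescent metabolite read; IC50 relative to uninhibited controls.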

Series [2] addresses Cytochrome P450 3A4 (Homo sapiens, UniProt P08684). In words: Inhibition of recombinant CYP3A4 after 30 mins. The series is classed as ADME. Put shortly: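 Recombinant CYP supersomes incubated in phosphate buffer with eight compound concentrations (40-0.02 μM) and fluorogenic substrates. CYP3A4: resorufin benzyl ether 100 μM, 30 min. Fluorescent metabolite read; IC50 relative to uninhibited controls.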

In series [3] the test system is Rattus norvegicus. In words: Cmax in Sprague-Dawley rat at 1 mg/kg, po. It is filed as ADME, organism-based. Details: dose 1 mg/kg, route oral. The settings on record: in vivo. Put shortly: (§1)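 Awake Sprague-Dawley rats carrying a carotid catheter were dosed with 0.5 mg/kg iv or 1 mg/kg po in aqueous 25% cremophore, n = 3 per route. Ten 100 μL blood samples were collected automatically over 20 h. Plasma was assayed by HTLC-MS/MS. Parameters came from a two-compartment model with first-order absorption (po) and elimination.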

The nature of series [4]: Volume of distribution at steady state in Sprague-Dawley rat at 0.5 mg/kg, iv and 1 mg/kg, po. It is filed as ADME, organism-based. The conditions noted are these: in vivo, read-out: Vdss. Put shortly:
as §1

In series [5] the target is Adenosine receptor A2a (Homo sapiens, UniProt P29274). Description: Displacement of [3H]-ZM241385 from human adenosine A2A receptor expressed in high five cells after 30 mins by scintillation counting. On the technique in general: Displacement assays read how much labelled ligand stays bound in the presence of the test substance.
Series [6] relates to Mus musculus. In words: Displacement of [3H]SCH58261 from po dosed NMRI mouse striatum by liquid scintillation counting. The series is classed as functional.
Series [7] is described as follows: Aqueous solubility of the compound at pH 7.4. The series is classed as physicochemical. The settings on record: buffer. Put shortly:
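About 5 mg solid was shaken overnight in 1 mL of 25 mM phosphate buffer, pH 7.4, after 3 min sonication; more solid was added if it all dissolved. The suspension was filtered through 0.22 μm PVDF and the solution measured by HPLC against a standard curve.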

The test system of series [8] is Hepatocyte. Description: Intrinsic clearance in human hepatocytes at 0.2 uM after 60 mins. It is filed as ADME, cell-based, Liver. The conditions noted are these: 1 h. The method, boiled down: (§2)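 Pooled cryopreserved hepatocytes: human (three donors), male Sprague-Dawley rat (two donors), male beagle dog (two donors). Cells at 10^6/mL in DMEM with 5 mM HEPES, 37 C, 15 min preincubation; compound at 0.2 μM. Samples at 0-60 min, depletion by LC-MS/MS. t1/2 scaled to CLint with 120 (human, rat) or 240 (dog) million cells/g liver. n = 1.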

The nature of series [9]: Protein binding in dog serum at 1 uM after 60 mins by LC/MS-MS. The settings on record: read-out: PPB (converted). The series is classed as ADME, cell-free, Canis lupus familiaris.
Series [10] is described as follows: Intrinsic clearance in dog hepatocytes at 0.2 uM after 60 mins. The series is classed as ADME, cell-based, Canis lupus familiaris, Liver, Hepatocyte. The settings on record: 1 h. Put shortly: as §2
Series [11] in a line: Tmax in Sprague-Dawley rat at 1 mg/kg, po. It is filed as ADME, organism-based. Set-up: dose 1 mg/kg, route oral. The settings on record: in vivo. Put shortly: as §1
Series [12] deals with T1, Adenosine receptor A2b (Homo sapiens, UniProt P29275).
T1 sequence (P29275 whole entry): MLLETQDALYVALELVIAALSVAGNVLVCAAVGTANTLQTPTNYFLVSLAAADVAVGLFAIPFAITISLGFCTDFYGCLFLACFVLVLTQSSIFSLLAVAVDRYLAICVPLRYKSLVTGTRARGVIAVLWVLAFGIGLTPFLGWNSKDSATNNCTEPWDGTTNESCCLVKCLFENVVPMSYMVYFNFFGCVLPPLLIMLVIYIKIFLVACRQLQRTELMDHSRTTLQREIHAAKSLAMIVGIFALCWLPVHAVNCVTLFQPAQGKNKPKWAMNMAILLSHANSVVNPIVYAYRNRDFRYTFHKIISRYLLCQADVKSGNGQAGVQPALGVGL
In words: Displacement of [3H]-MRS1754 from human recombinant adenosine A2B receptor expressed in HEK293 cells after 120 mins.

Series [13] concerns the target Cytochrome P450 2C9 (Homo sapiens, UniProt P11712). In words: Inhibition of recombinant CYP2C9 after 45 mins. It is filed as ADME.

Values after ≈ are worked out from the molar mass of the structure shown. A value given as a limit tells only on which side of the number the result lay.

Chain of Cytochrome P450 2C9 (P11712 whole entry): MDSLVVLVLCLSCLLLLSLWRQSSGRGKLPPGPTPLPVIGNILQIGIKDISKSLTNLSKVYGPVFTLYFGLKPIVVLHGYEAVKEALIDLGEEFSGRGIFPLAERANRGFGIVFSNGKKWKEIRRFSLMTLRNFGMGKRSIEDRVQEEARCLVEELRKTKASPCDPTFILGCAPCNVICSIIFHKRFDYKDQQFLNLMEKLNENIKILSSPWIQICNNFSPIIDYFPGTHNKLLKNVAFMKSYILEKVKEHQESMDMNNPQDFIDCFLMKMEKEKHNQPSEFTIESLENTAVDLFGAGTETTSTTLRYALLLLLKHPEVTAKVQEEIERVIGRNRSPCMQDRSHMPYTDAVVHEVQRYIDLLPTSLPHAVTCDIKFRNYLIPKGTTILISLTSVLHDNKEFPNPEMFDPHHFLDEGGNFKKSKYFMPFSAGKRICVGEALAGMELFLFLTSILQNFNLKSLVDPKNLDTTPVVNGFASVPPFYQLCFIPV
Chain of Cytochrome P450 3A4 (P08684 whole entry): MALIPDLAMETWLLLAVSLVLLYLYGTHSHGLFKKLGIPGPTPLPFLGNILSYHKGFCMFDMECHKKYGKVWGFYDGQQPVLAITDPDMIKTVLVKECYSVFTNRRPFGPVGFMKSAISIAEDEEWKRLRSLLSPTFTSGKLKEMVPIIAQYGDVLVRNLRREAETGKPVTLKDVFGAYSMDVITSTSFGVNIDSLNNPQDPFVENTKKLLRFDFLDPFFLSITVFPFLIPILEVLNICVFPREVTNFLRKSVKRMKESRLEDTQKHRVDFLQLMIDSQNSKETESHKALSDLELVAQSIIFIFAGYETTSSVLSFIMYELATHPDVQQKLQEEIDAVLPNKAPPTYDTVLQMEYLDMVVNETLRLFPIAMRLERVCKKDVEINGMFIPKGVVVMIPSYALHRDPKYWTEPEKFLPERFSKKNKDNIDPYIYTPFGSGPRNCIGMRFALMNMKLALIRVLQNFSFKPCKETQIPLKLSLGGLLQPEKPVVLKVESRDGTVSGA
Chain of Adenosine receptor A2a (P29274 whole entry): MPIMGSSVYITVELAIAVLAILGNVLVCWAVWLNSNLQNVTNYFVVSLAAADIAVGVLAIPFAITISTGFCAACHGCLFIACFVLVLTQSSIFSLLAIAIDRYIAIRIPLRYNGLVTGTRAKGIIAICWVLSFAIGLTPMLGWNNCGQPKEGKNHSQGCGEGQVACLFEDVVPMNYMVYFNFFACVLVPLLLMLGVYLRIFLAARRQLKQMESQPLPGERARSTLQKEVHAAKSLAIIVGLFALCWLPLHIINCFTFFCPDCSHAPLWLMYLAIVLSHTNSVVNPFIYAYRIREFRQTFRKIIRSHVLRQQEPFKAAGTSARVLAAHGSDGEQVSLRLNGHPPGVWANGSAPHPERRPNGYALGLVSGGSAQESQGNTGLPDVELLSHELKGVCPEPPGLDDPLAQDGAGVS
Chain of Cytochrome P450 2D6 (P10635 whole entry): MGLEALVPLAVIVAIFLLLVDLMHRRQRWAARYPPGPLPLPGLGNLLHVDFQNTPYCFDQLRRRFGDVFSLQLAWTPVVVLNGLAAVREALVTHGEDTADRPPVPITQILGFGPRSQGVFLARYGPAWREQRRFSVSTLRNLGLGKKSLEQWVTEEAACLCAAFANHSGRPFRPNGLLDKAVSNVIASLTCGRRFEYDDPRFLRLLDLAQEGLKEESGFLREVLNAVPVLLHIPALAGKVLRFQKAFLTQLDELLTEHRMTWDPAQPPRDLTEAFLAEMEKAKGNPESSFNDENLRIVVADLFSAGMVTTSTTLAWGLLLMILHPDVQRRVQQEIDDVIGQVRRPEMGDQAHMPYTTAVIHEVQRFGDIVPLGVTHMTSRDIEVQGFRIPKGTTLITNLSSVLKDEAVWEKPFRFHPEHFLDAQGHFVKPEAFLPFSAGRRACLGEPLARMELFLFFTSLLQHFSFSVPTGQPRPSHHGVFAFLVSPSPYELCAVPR

For `CC(C)(C)CC(=O)Nc1c(F)cc(C(=O)Nc2nccs2)cc1F`, the IC50 in [1], in series [2] and in series [13] was more than 40000 nM each time. This compound also had a maximum concentration (Cmax) in series [3] of 878 ng/mL. In addition, in series [4], the Vd stood at 1 L/kg. Moreover, the Ki in series [5] came out at 5.9 nM; in [12], 260 nM. Besides, in series [6], the Activity result was “Dose-dependent effect”. The compound further returned an ED50 in series [6] of 1.1 mg/kg. The compound further returned a solubility in [7] of 1 µg/mL (≈ 2.83 µM). The values for the CL in series [8] and in series [10] were 600 mL/min and 346 mL/min, respectively. Further, the fraction unbound at 1 h, 1 µM in series [9] is 0.13. Further, the time to peak (Tmax) in series [11] was determined as 30 min.
